Measurements taken from ChEMBL document CHEMBL1138638, “Azepinone as a conformational constraint in the design of kappa-opioid receptor agonists” (Bioorg Med Chem Lett, 2004).

Experiments:
[1] = molecular target: T1, Mu-type opioid receptor (Homo sapiens, UniProt P35372); assay: Binding affinity for human Mu opioid receptor
[2] = tested on: Rattus norvegicus; assay: Effective dose required to inhibit formalin induced flinching in rat as a measure of antinociception activity when administered orally; format: functional; conditions: po
[3] = tested on: Mus musculus; assay: Effective dose required to induce sedation was determined in mouse when administered orally; format: functional; conditions: po
Method in brief: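 Mice placed on a raised plastic platform (11 × 7.5 × 3 cm). Latency to step fully off the platform was timed before oral dosing (baseline sedation latency) and 30 min after. ED50 reported with range in parentheses.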

[4] = species on record: Rattus norvegicus; assay: Percent inhibition of rotarod performance based on the comparison of baseline and post-treatment rotarod latencies; format: functional
[5] = molecular target: T2, Delta-type opioid receptor (Homo sapiens, UniProt P41143); assay: Binding affinity for human Delta opioid receptor
[6] = molecular target: T3, Kappa-type opioid receptor (Homo sapiens, UniProt P41145); assay: Binding affinity for human Opioid receptor kappa 1
[7] = tested on: Mus musculus; assay: Effective dose required to inhibit acetic acid induced writhing in mouse when administered orally; format: functional; conditions: po
Method in brief: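 Mice dosed orally with vehicle or test agent; 15 min later given 0.6% acetic acid intraperitoneally. Writhes counted over a 10 min period starting 5 min after the acid injection. ED50 reported with range in parentheses.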

[8] = molecular target: T1, Mu-type opioid receptor; assay: Inhibition percent of compound towards human Mu opioid receptor; set-up: concentration or dose not given beside the values; conditions: concentration not given here
[9] = molecular target: T2, Delta-type opioid receptor; assay: Inhibition percent of compound towards human Delta opioid receptor; set-up: concentration or dose not given beside the values; conditions: concentration not given here
[10] = molecular target: T3, Kappa-type opioid receptor; assay: Binding affinity for human Kappa opioid receptor
[11] = molecular target: Opioid receptors; mu & kappa (Homo sapiens) (UniProt P41145+P35372); assay: Selectivity for kappa opioid receptor over mu opioid receptor; format: protein assay
[12] = molecular target: Opioid receptors; delta & kappa (Homo sapiens) (UniProt P41145+P41143); assay: Selectivity for kappa opioid receptor over delta opioid receptor; format: protein assay
Opioid receptors; delta & kappa (Homo sapiens), sequence (P41143 whole entry, looked up): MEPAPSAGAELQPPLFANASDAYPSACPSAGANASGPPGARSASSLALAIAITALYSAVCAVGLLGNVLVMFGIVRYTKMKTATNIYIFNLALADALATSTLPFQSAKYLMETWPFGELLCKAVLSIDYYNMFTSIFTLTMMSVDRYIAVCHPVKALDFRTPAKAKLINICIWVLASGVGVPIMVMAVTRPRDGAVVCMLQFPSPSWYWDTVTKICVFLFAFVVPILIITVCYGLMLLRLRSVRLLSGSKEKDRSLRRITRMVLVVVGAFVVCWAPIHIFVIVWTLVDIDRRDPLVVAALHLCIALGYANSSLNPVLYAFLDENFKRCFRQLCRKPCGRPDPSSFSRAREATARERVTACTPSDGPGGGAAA
Opioid receptors; delta & kappa (Homo sapiens), sequence (P41145 whole entry, looked up): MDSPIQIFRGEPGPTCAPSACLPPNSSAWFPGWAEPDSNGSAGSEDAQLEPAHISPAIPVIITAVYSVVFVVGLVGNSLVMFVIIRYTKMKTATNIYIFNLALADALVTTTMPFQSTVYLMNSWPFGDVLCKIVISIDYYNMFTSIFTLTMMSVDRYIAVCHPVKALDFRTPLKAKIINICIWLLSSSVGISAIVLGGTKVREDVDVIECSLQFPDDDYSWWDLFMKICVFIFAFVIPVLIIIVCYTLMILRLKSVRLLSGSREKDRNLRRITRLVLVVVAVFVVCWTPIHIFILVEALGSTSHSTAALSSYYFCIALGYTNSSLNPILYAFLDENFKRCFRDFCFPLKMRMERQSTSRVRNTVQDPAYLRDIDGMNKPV

T3 sequence (P41145 whole entry): as the sequence (P41145 whole entry, looked up) above
T2 sequence (P41143 whole entry): as the sequence (P41143 whole entry, looked up) above
T1 sequence (P35372 whole entry): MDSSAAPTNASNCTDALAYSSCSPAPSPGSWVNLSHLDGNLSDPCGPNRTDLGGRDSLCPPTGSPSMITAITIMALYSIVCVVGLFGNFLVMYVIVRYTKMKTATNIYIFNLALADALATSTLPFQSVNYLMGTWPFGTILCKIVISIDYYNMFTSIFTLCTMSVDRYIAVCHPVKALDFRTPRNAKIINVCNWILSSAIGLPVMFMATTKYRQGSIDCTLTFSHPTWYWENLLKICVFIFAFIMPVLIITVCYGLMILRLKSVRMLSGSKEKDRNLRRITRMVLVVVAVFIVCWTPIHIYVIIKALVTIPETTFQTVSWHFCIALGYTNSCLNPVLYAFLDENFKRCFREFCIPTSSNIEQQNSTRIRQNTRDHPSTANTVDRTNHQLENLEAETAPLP
Opioid receptors; mu & kappa (Homo sapiens), sequence (P35372 whole entry, looked up): as the sequence (P35372 whole entry) above
Opioid receptors; mu & kappa (Homo sapiens), sequence (P41145 whole entry, looked up): as the sequence (P41145 whole entry, looked up) above

| Structure (SMILES) | inhibition [8] | inhibition [9] | Ki [10] | further results |
| --- | --- | --- | --- | --- |
| O=C1C(c2ccc(Cl)c(Cl)c2)CC=CCN1C(CN1CCCC1)c1ccccc1 (stereo not drawn) | – | – | – | Ki [1]: 1000 nM; ED50 [2]: 2.7 mg/kg; ED50 [3]: 48 mg/kg; Inhibition [4]: 54%; Ki [5]: 370 nM; Ki [6]: 0.34 nM; ED50 [7]: 1.6 mg/kg |
| COc1ccc(C2CC=CCN(C(CN3CCCC3)c3ccccc3)C2=O)cc1 (stereo not drawn) | < 60% | < 60% | 22 nM | – |
| COc1ccc([C@H]2CC=CCN(C(CN3CCCC3)c3ccccc3)C2=O)cc1 (stereo partly drawn) | < 60% | < 60% | 800 nM | – |
| O=C1C(Oc2ccc(Cl)c(Cl)c2)CC=CCN1C(CN1CCCC1)c1ccccc1 (stereo not drawn) | < 60% | < 60% | 2.6 nM | – |
| O=C1C(c2cccc(S(=O)(=O)N3CCCC3)c2)CC=CCN1C(CN1CCCC1)c1ccccc1 (stereo not drawn) | < 60% | < 60% | 1900 nM | – |
| O=C1C(c2ccc(Cl)cc2)CC=CCN1C(CN1CCCC1)c1ccccc1 (stereo not drawn) | < 60% | < 60% | – | Ki [6]: 2 nM |
| O=C1[C@H](c2ccc(Cl)c(Cl)c2)CC=CCN1[C@H](CN1CC[C@H](O)C1)c1ccccc1 | – | – | 0.2 nM | Selectivity [11]: 1000; Selectivity [12]: 1000 |
| O=C1[C@H](c2ccc(Cl)c(Cl)c2)CC=CCN1[C@H](CN1CCCC1)c1ccccc1 | – | – | 12 nM | Selectivity [11]: 1000; Selectivity [12]: 1000 |
| O=C1[C@@H](c2ccc(Cl)c(Cl)c2)CC=CCN1C(CN1CCCC1)c1ccccc1 (stereo partly drawn) | < 60% | < 60% | – | Ki [6]: 17 nM |
| CN(C(=O)Cc1ccc(Cl)c(Cl)c1)C(CN1CCCC1)c1ccccc1 (stereo not drawn) | – | – | – | ED50 [3]: 7.5 mg/kg |
| O=C1[C@@H](c2ccc(Cl)cc2)CC=CCN1C(CN1CCCC1)c1ccccc1 (stereo partly drawn) | < 60% | < 60% | 35 nM | – |
| O=C1C(c2ccc(C(F)(F)F)cc2)CC=CCN1C(CN1CCCC1)c1ccccc1 (stereo not drawn) | < 60% | – | 0.72 nM | Ki [5]: 1000 nM |
